Results from ChEMBL document CHEMBL1127659, “In vitro and in vivo activities of reduced-size antagonists of luteinizing hormone-releasing hormone” (J Med Chem, 1994).
Where a SMILES comes first, the peptide text is derived from it. [ ]: non-standard residue; d: D form. The star is where a group is joined. Propanoyl(3-(4-F-phenyl)) = O=C(CCc1ccc(F)cc1)*; Propanoyl(3-(4-Cl-Ph)) = O=C(CCc1ccc(Cl)cc1)*; Desaminotyrosyl = O=C(CCc1ccc(O)cc1)*; d1Nal = N[C@H](Cc1cccc2ccccc12)C(=O)O; Lys(iPr) = CC(C)NCCCC[C@H](N)C(=O)O; NMeY = CN[C@@H](Cc1ccc(O)cc1)C(=O)O; Nicotinoyl = O=C(c1cccnc1)*; X1 = O=C(Cc1ccc(O)cc1)*

Organism: Rattus norvegicus
Assay: In vitro antagonistic potency against release of luteinizing hormone (LH) from cultured rat pituitary cells.
Assay type: functional
Conditions: Pituitary gland cell, read-out: pA2 (converted)
In short: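 Cultured rat pituitary cells, agonist-stimulated LH release. pA2 is the negative log of the antagonist concentration that makes a 2-fold higher agonist concentration necessary to release LH. Compounds tested as TFA salts.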

| Compound | Kb |
| --- | --- |
| CCNC(=O)[C@@H]1CCCN1C(=O)[C@H](CCCN=C(N)N)NC(=O)[C@H](CC(C)C)NC(=O)[C@@H](Cc1c[nH]c2ccccc12)NC(=O)[C@H](Cc1ccc(O)cc1)N(C)C(=O)[C@H](CO)NC(=O)[C@@H](Cc1c[nH]c2ccccc12)NC(=O)CCc1ccc(Cl)cc1 | 0.00398 nM |
| CCNC(=O)[C@@H]1CCCN1C(=O)[C@H](CCCN=C(N)N)NC(=O)[C@H](CC(C)C)NC(=O)[C@@H](Cc1c[nH]c2ccccc12)NC(=O)[C@H](Cc1ccc(O)cc1)NC(=O)[C@H](CO)N(C)C(=O)[C@@H](Cc1c[nH]c2ccccc12)NC(=O)CCc1ccc(F)cc1 | 0.115 nM |
| CCNC(=O)[C@@H]1CCCN1C(=O)[C@H](CCCN=C(N)N)NC(=O)[C@H](CC(C)C)NC(=O)[C@@H](Cc1c[nH]c2ccccc12)NC(=O)[C@H](Cc1ccc(O)cc1)NC(=O)[C@H](CO)NC(=O)[C@H](Cc1ccc(O)cc1)NC(=O)CCc1ccc(Cl)cc1 ({Propanoyl(3-(4-Cl-Ph))}-YSY[dW]LRP-NHEt) | 0.851 nM |
| CCNC(=O)[C@@H]1CCCN1C(=O)[C@H](CCCN=C(N)N)NC(=O)[C@H](CC(C)C)NC(=O)[C@@H](CCCCNC(=O)c1cccnc1)NC(=O)[C@H](Cc1ccc(O)cc1)N(C)C(=O)[C@H](CO)NC(=O)[C@@H](Cc1c[nH]c2ccccc12)NC(=O)CCc1ccc(F)cc1F | 0.00891 nM |
| CC(C)C[C@H](NC(=O)[C@@H](CCCCNC(=O)c1cccnc1)NC(=O)[C@H](Cc1ccc(O)cc1)N(C)C(=O)[C@H](CO)NC(=O)[C@@H](Cc1cccc2ccccc12)NC(=O)CCc1ccc(F)cc1)C(=O)N[C@@H](CCCCNC(C)C)C(=O)N1CCC[C@H]1C(N)=O | 0.00692 nM |
| CCNC(=O)[C@@H]1CCCN1C(=O)[C@H](CCCN=C(N)N)NC(=O)[C@H](CC(C)C)NC(=O)[C@@H](Cc1c[nH]c2ccccc12)NC(=O)[C@H](Cc1ccc(O)cc1)NC(=O)[C@H](CO)NC(=O)[C@@H](Cc1ccc(Cl)cc1)NC(=O)CCc1ccc(F)cc1 | 0.0178 nM |
| CCNC(=O)[C@@H]1CCCN1C(=O)[C@H](CCCN=C(N)N)NC(=O)[C@H](CC(C)C)NC(=O)[C@@H](Cc1c[nH]c2ccccc12)NC(=O)[C@H](Cc1ccc(O)cc1)N(C)C(=O)[C@H](CO)NC(=O)[C@@H](Cc1c[nH]c2ccccc12)NC(=O)CCc1ccc(F)cc1F | 0.01 nM |
| CCNC(=O)[C@@H]1CCCN1C(=O)[C@H](CCCN=C(N)N)NC(=O)[C@H](CC(C)C)NC(=O)[C@@H](Cc1c[nH]c2ccccc12)NC(=O)[C@H](Cc1ccc(O)cc1)NC(=O)[C@@H]1CC(O)CN1C(=O)[C@@H](Cc1c[nH]c2ccccc12)NC(=O)CCc1ccc(F)cc1 (stereo partly drawn) | 20.9 nM |
| CCNC(=O)[C@@H]1CCCN1C(=O)[C@H](CCCN=C(N)N)NC(=O)[C@H](CC(C)C)NC(=O)[C@@H](Cc1c[nH]c2ccccc12)NC(=O)[C@H](Cc1ccc(O)cc1)NC(=O)[C@H](CO)NC(=O)[C@H](Cc1c[nH]c2ccccc12)NC(=O)Cc1ccc(O)cc1 (X1-WSY[dW]LRP-NHEt) | 44.7 nM |
| CCNC(=O)[C@@H]1CCCN1C(=O)[C@H](CCCN=C(N)N)NC(=O)[C@H](CC(C)C)NC(=O)[C@@H](Cc1ccc(O)cc1)NC(=O)[C@H](Cc1ccc(O)cc1)NC(=O)[C@H](CO)NC(=O)[C@H](Cc1c[nH]c2ccccc12)NC(=O)CCc1ccc(F)cc1 | 12.6 nM |
| CCNC(=O)[C@@H]1CCCN1C(=O)[C@H](CCCN=C(N)N)NC(=O)[C@H](CC(C)C)NC(=O)[C@@H](Cc1c[nH]c2ccccc12)NC(=O)[C@H](Cc1ccc(O)cc1)NC(=O)[C@@H]1CCCN1C(=O)[C@@H](Cc1c[nH]c2ccccc12)NC(=O)CCc1ccc(F)cc1 | 21.4 nM |
| CCNC(=O)[C@@H]1CCCN1C(=O)[C@H](CCCN=C(N)N)NC(=O)[C@H](CC(C)C)NC(=O)[C@@H](Cc1c[nH]c2ccccc12)NC(=O)[C@H](Cc1ccc(O)cc1)NC(=O)[C@H](CO)NC(=O)[C@H]1CCCN1C(=O)CCc1ccc(F)cc1 | 2.4 nM |
| CCNC(=O)[C@@H]1CCCN1C(=O)[C@H](CCCN=C(N)N)NC(=O)[C@H](CC(C)C)NC(=O)[C@@H](Cc1c[nH]c2ccccc12)NC(=O)[C@H](Cc1ccc(O)cc1)NC(=O)[C@H](CO)NC(=O)[C@H](Cc1c[nH]c2ccccc12)NC(=O)Cc1ccccc1 | 5.5 nM |
| CCNC(=O)[C@@H]1CCCN1C(=O)[C@H](CCCN=C(N)N)NC(=O)[C@H](CC(C)C)NC(=O)[C@@H](CCCCNC(=O)c1cccnc1)NC(=O)[C@H](Cc1ccc(O)cc1)NC(=O)[C@H](CO)NC(=O)[C@H](Cc1c[nH]c2ccccc12)NC(=O)CCc1ccc(F)cc1 | 20.9 nM |
| CCNC(=O)[C@@H]1CCCN1C(=O)[C@H](CCCCNC(C)C)NC(=O)[C@H](CC(C)C)NC(=O)[C@@H](CCCCNC(=O)c1cccnc1)NC(=O)[C@H](Cc1ccc(O)cc1)N(C)C(=O)[C@H](CO)NC(=O)[C@@H](Cc1cccc2ccccc12)NC(=O)CCc1ccc(F)cc1 | 0.00372 nM |
| CCNC(=O)[C@@H]1CCCN1C(=O)[C@H](CCCN=C(N)N)NC(=O)[C@H](CC(C)C)NC(=O)[C@@H](Cc1c[nH]c2ccccc12)NC(=O)[C@H](Cc1ccc(O)cc1)N(C)C(=O)[C@H](CO)NC(=O)[C@@H](Cc1cccc2ccccc12)NC(=O)CCc1ccc(Br)cc1 | 0.00631 nM |
| CCNC(=O)[C@@H]1CCCN1C(=O)[C@H](CCCN=C(N)N)NC(=O)[C@H](CC(C)C)NC(=O)[C@@H](Cc1ccc(Cl)cc1)NC(=O)[C@H](Cc1ccc(O)cc1)NC(=O)[C@H](CO)NC(=O)[C@H](Cc1c[nH]c2ccccc12)NC(=O)CCc1ccc(F)cc1 | 0.00891 nM |

| Compound | Kb |
| --- | --- |
| CCNC(=O)[C@@H]1CCCN1C(=O)[C@H](CCCN=C(N)N)NC(=O)[C@H](CC(C)C)NC(=O)[C@@H](Cc1c[nH]c2ccccc12)NC(=O)[C@H](Cc1ccc(O)cc1)NC(=O)[C@H](CO)NC(=O)[C@H](Cc1c[nH]c2ccccc12)NC(=O)[C@H](Cc1ccccc1)NC(C)=O | 9.55 nM |
| CCNC(=O)[C@@H]1CCCN1C(=O)[C@H](CCCN=C(N)N)NC(=O)[C@H](CC(C)C)NC(=O)[C@@H](Cc1c[nH]c2ccccc12)NC(=O)[C@H](Cc1ccc(O)cc1)NC(=O)[C@H](CO)NC(=O)[C@H](Cc1c[nH]c2ccccc12)NC(=O)c1cc2ccccc2[nH]1 | 17.8 nM |
| CCNC(=O)[C@@H]1CCCN1C(=O)[C@H](CCCN=C(N)N)NC(=O)[C@H](CC(C)C)NC(=O)[C@@H](Cc1c[nH]c2ccccc12)NC(=O)[C@H](Cc1ccc(O)cc1)NC(=O)[C@H](CO)NC(=O)[C@H](Cc1c[nH]c2ccccc12)NC(=O)CCc1ccc(O)cc1 (Desaminotyrosyl-WSY[dW]LRP-NHEt) | 15.5 nM |
| CCNC(=O)[C@@H]1CCCN1C(=O)[C@H](CCCN=C(N)N)NC(=O)[C@H](CC(C)C)NC(=O)[C@@H](CCCCNC(=O)c1cccnc1)NC(=O)[C@H](Cc1ccc(O)cc1)N(C)C(=O)[C@H](CO)NC(=O)[C@@H](Cc1c[nH]c2ccccc12)NC(=O)CCc1cccc(F)c1 | 0.0871 nM |
| CC(C)C[C@H](NC(=O)[C@@H](CCCCNC(=O)c1cccnc1)NC(=O)[C@H](Cc1ccc(O)cc1)N(C)C(=O)[C@H](CO)NC(=O)[C@@H](Cc1cccc2ccccc12)NC(=O)CCc1ccc(F)cc1)C(=O)N[C@@H](CCCCNC(C)C)C(=O)N1CCC[C@H]1C(=O)N[C@H](C)C(N)=O ({Propanoyl(3-(4-F-phenyl))}-[d1Nal]S[NMeY][dK](Nicotinoyl)L[Lys(iPr)]P[dA]-NH2) | 0.00741 nM |
| CCNC(=O)[C@@H]1CCCN1C(=O)[C@H](CCCN=C(N)N)NC(=O)[C@H](CC(C)C)NC(=O)[C@@H](Cc1c[nH]c2ccccc12)NC(=O)[C@H](Cc1ccc(O)cc1)N(C)C(=O)[C@H](CO)NC(=O)[C@@H](Cc1c[nH]c2ccccc12)NC(=O)CCc1ccc(F)cc1 | 0.00708 nM |
| CCNC(=O)[C@@H]1CCCN1C(=O)[C@H](CCCN=C(N)N)NC(=O)[C@H](CC(C)C)NC(=O)[C@@H](Cc1c[nH]c2ccccc12)NC(=O)[C@H](Cc1ccc(O)cc1)NC(=O)[C@H](CO)NC(=O)[C@@H](Cc1ccc(O)cc1)NC(=O)CCc1ccc(Cl)cc1 ({Propanoyl(3-(4-Cl-Ph))}-[dY]SY[dW]LRP-NHEt) | 0.0832 nM |
| CCNC(=O)[C@@H]1CCCN1C(=O)[C@H](CCCN=C(N)N)NC(=O)[C@H](CC(C)C)NC(=O)[C@@H](Cc1c[nH]c2ccccc12)NC(=O)[C@H](Cc1ccc(O)cc1)NC(=O)[C@H](CO)NC(=O)[C@@H](Cc1ccc(O)cc1)NC(=O)CCc1ccc(F)cc1 | 0.219 nM |
| CCNC(=O)[C@@H]1CCCN1C(=O)[C@H](CCCN=C(N)N)NC(=O)[C@H](CC(C)C)NC(=O)[C@@H](Cc1c[nH]c2ccccc12)NC(=O)[C@H](Cc1ccc(O)cc1)NC(=O)[C@H](CO)NC(=O)[C@H](Cc1c[nH]c2ccccc12)NC(=O)CCc1ccc(OC)cc1 | 2.4 nM |
| CCNC(=O)[C@@H]1CCCN1C(=O)[C@H](CCCN=C(N)N)NC(=O)[C@H](CC(C)C)NC(=O)[C@@H](Cc1ccc(O)cc1)NC(=O)[C@H](Cc1ccc(O)cc1)NC(=O)[C@H](CO)NC(=O)[C@@H](Cc1c[nH]c2ccccc12)NC(=O)CCc1ccc(F)cc1 | 0.0316 nM |
| CCNC(=O)[C@@H]1CCCN1C(=O)[C@H](CCCN=C(N)N)NC(=O)[C@H](CC(C)C)NC(=O)[C@@H](Cc1c[nH]c2ccccc12)NC(=O)[C@H](Cc1ccc(O)cc1)NC(=O)[C@H](CO)NC(=O)[C@H](Cc1c[nH]c2ccccc12)NC(=O)CCc1ccc(C(F)(F)F)cc1 | 0.955 nM |
| CCNC(=O)[C@@H]1CCCN1C(=O)[C@H](CCCN=C(N)N)NC(=O)[C@H](CC(C)C)NC(=O)[C@@H](Cc1c[nH]c2ccccc12)NC(=O)[C@H](Cc1ccc(O)cc1)NC(=O)[C@H](CO)NC(=O)[C@@H](Cc1c[nH]c2ccccc12)NC(=O)CCc1ccc(F)cc1 | 0.0389 nM |
| CCNC(=O)[C@@H]1CCCN1C(=O)[C@H](CCCN=C(N)N)NC(=O)[C@H](CC(C)C)NC(=O)[C@@H](Cc1c[nH]c2ccccc12)NC(=O)[C@H](Cc1ccc(O)cc1)NC(=O)[C@H](CO)NC(=O)[C@@H](Cc1c[nH]c2ccccc12)NC(=O)CCc1ccc(F)c(F)c1 | 0.0355 nM |
| CCNC(=O)[C@@H]1CCCN1C(=O)[C@H](CCCN=C(N)N)NC(=O)[C@H](CC(C)C)NC(=O)[C@@H](Cc1c[nH]c2ccccc12)NC(=O)[C@H](Cc1ccc(O)cc1)N(C)C(=O)[C@H](CO)NC(=O)[C@@H](Cc1cccc2ccccc12)NC(=O)CCc1ccc(F)cc1 | 0.00562 nM |
| CCNC(=O)[C@@H]1CCCN1C(=O)[C@H](CCCN=C(N)N)NC(=O)[C@H](CC(C)C)NC(=O)[C@@H](CCCCNC(=O)c1cccnc1)NC(=O)[C@H](Cc1ccc(O)cc1)N(C)C(=O)[C@H](CO)NC(=O)[C@@H](Cc1c[nH]c2ccccc12)NC(=O)CCc1ccc(Cl)cc1 | 0.0158 nM |
| CCNC(=O)[C@@H]1CCCN1C(=O)[C@H](CCCN=C(N)N)NC(=O)[C@H](CC(C)C)NC(=O)[C@@H](Cc1c[nH]c2ccccc12)NC(=O)[C@H](Cc1ccc(O)cc1)NC(=O)[C@H](CO)NC(=O)[C@H](Cc1c[nH]c2ccccc12)NC(=O)CCc1cccc(F)c1 | 0.891 nM |
